Assay results taken from ChEMBL document CHEMBL4308891, “Small molecules inhibit ex vivo tumor growth in bone” (Bioorg Med Chem, 2018).
Calls of active or inactive are those of the source. The calls are words filed in the database; no cut-off is given here.

Columns and labels:
MDA-MB-231 [1] = test: Upregulation of Fas expression in human MDA-MB-231 cells co-cultured with neonatal Swiss mouse calvariae bone measured on day 7 post treatment by SYBR green-dye based RT-qPCR analysis; format: functional, cell-based
In short: (§1)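 Calvarial disk cultures ([…] Swiss pups) in BGJb plus 10% fetal calf serum were PBS-washed at day 7 and bead-homogenized in Qiazol. Aqueous-phase RNA was isolated, reverse-transcribed and run in triplicate real-time PCR with species-specific primers. Expression was normalized to ribosomal protein L32 mRNA. n = 3 or 4 cultures, ANOVA.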

Bone [2] = test: Down regulation of TRAP expression in neonatal Swiss mouse calvariae bone co-cultured with human MDA-MB-231 cells measured on day 7 post treatment by SYBR green-dye based RT-qPCR analysis; format: functional, tissue-based; settings: Bone element; in short: as §1
MDA-MB-231 [3] = test: Ex vivo antitumor activity against human MDA-MB-231 cells co-cultured with neonatal Swiss mouse bone in BGJb medium assessed as inhibition of tumor growth at 5 uM administered simultaneously with cancer cells measured on day 7 post treatment by Gaussia luciferase reporter gene assay relative to control; format: functional
In short: (§2)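 Calvariae from […] Swiss mouse pups were punched into 4 or 5 mm disks. Each was seeded with 1 x 10^4 tumor cells (lentiviral secreted Gaussia luciferase/GFP-blasticidin, FACS-sorted GFP+) in BGJb plus 10% fetal calf serum at 37°C, 5% CO2. After 24 h bones moved to fresh wells; medium changed every 2 days. Conditioned-medium luciferase read as RLU. Biological triplicate, mean ± SD, Welch's t-test.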

NCI-H460 [4] = test: Cytotoxicity against human NCI-H460 cells after 24 hrs; format: cell-based; settings: nci-h460, 24 h
MDA-MB-231 [5] = test: Down regulation of CCN3 expression in human MDA-MB-231 cells co-cultured with neonatal Swiss mouse calvariae bone measured on day 7 post treatment by SYBR green-dye based RT-qPCR analysis relative to control; format: functional; in short: as §1
U-87 MG [6] = test: Cytotoxicity against human U87 cells after 24 hrs; format: cell-based; settings: u-87mg atcc
MDA-MB-231 [7] = test: Ex vivo antitumor activity against human MDA-MB-231 cells co-cultured with neonatal Swiss mouse bone in BGJb medium assessed as inhibition of tumor growth at 5 uM administered simultaneously with cancer cells measured on day 5 post treatment by Gaussia luciferase reporter gene assay relative to control; format: functional; in short: as §2
Bone [8] = test: Down regulation of RANKL expression in neonatal Swiss mouse calvariae bone co-cultured with human MDA-MB-231 cells measured on day 7 post treatment by SYBR green-dye based RT-qPCR analysis; format: functional, tissue-based; settings: Bone element; in short: as §1
MDA-MB-231 [9] = test: Down regulation of FGF5 expression in human MDA-MB-231 cells co-cultured with neonatal Swiss mouse calvariae bone measured on day 7 post treatment by SYBR green-dye based RT-qPCR analysis; format: functional, cell-based; in short: as §1
U-87 MG [10] = test: Antiinvasive activity in human U87 cells at 5 uM by boyden chamber method; format: functional, cell-based; settings: U-87MG ATCC
MIA PaCa-2 [11] = test: Antiinvasive activity in human MIAPaCa2 cells at 5 uM by boyden chamber method; format: functional, cell-based
MDA-MB-231 [12] = test: Antiinvasive activity in human MDA-MB-231 cells by boyden chamber method; format: functional, cell-based
MDA-MB-231 [13] = test: Down regulation of CDH11 expression in human MDA-MB-231 cells co-cultured with neonatal Swiss mouse calvariae bone measured on day 7 post treatment by SYBR green-dye based RT-qPCR analysis
MDA-MB-231 [14] = test: Down regulation of IL-8 expression in human MDA-MB-231 cells co-cultured with neonatal Swiss mouse calvariae bone measured on day 7 post treatment by SYBR green-dye based RT-qPCR analysis; format: functional, cell-based; in short: as §1
Bone [15] = test: Effect on TRAP expression in neonatal Swiss mouse calvariae bone measured on day 7 post treatment by SYBR green-dye based RT-qPCR analysis; format: functional, tissue-based; settings: Bone element; in short: as §1
MDA-MB-231 [16] = test: Antiinvasive activity in human MDA-MB-231 cells assessed as inhibition of cell invasion at 5 uM by boyden chamber method relative to control; format: functional
MIA PaCa-2 [17] = test: Cytotoxicity against human MIAPaCa2 cells after 24 hrs; format: cell-based; settings: mia paca-2, 24 h
MDA-MB-231 [18] = test: Ex vivo antitumor activity against human MDA-MB-231 cells co-cultured with neonatal Swiss mouse bone in BGJb medium assessed as inhibition of tumor growth at 5 uM administered on day 2 post cancer cells addition measured on day 5 post treatment by Gaussia luciferase reporter gene assay relative to control; format: functional; in short: as §2
MDA-MB-231 [19] = test: Cytotoxicity against human MDA-MB-231 cells at 12.5 uM after 3 days by MTS assay; format: cell-based; settings: mda-mb-231, 72 h
MDA-MB-231 [20] = test: Antimigratory activity in human MDA-MB-231 cells at 10 uM after 9 hrs by wound healing assay; format: functional, cell-based
In short: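 Confluent monolayers in 12-well plates were scratched with a micropipette tip, washed, then cultured in complete medium with compound. Gap width between wound edges was measured by microscopy in three random regions right after wounding and at 6 and 9 h.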

NCI-H460 [21] = test: Antiinvasive activity in human NCI-H460 cells at 5 uM by boyden chamber method; format: functional, cell-based
MDA-MB-231 [22] = test: Down regulation of ENPP1 expression in human MDA-MB-231 cells co-cultured with neonatal Swiss mouse calvariae bone measured on day 7 post treatment by SYBR green-dye based RT-qPCR analysis relative to control; format: functional; in short: as §1
MDA-MB-231 [23] = test: Effect on CCL2 expression in human MDA-MB-231 cells co-cultured with neonatal Swiss mouse calvariae bone measured on day 7 post treatment by SYBR green-dye based RT-qPCR analysis; format: functional, cell-based; in short: as §1
MDA-MB-231 [24] = test: Cytotoxicity against human MDA-MB-231 cells at 0.625 to 5 uM after 24 hrs; format: cell-based; settings: mda-mb-231, 24 h
Bone [25] = test: Effect on Col1A1 expression in neonatal Swiss mouse calvariae bone co-cultured with human MDA-MB-231 cells measured on day 7 post treatment by SYBR green-dye based RT-qPCR analysis; format: functional, tissue-based; settings: Bone element; in short: as §1
MDA-MB-231 [26] = test: Ex vivo antitumor activity against human MDA-MB-231 cells co-cultured with neonatal Swiss mouse bone in BGJb medium assessed as inhibition of tumor growth at 5 uM administered on day 2 post cancer cells addition measured on day 7 post treatment by Gaussia luciferase reporter gene assay relative to control; format: functional; in short: as §2
Bone [27] = test: Effect on RANKL expression in neonatal Swiss mouse calvariae bone measured on day 7 post treatment by SYBR green-dye based RT-qPCR analysis; format: functional, tissue-based; settings: Bone element; in short: as §1
MDA-MB-231 [28] = test: Effect on CTGF expression in human MDA-MB-231 cells co-cultured with neonatal Swiss mouse calvariae bone measured on day 7 post treatment by SYBR green-dye based RT-qPCR analysis; format: functional, cell-based; in short: as §1
[29] = Inhibition of angiogenesis in human HRMEC assessed as inhibition of endothelial cell tube formation up to 10 uM after 8 hrs by microscopic analysis
In short: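 Primary human retinal microvascular endothelial cells were grown on Matrigel in complete medium for 8 h, then tubule formation was measured. Significance was assessed by ANOVA.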

MDA-MB-231 [30] = test: Upregulation of BCL2L1 expression in human MDA-MB-231 cells co-cultured with neonatal Swiss mouse calvariae bone measured on day 7 post treatment by SYBR green-dye based RT-qPCR analysis; format: functional, cell-based; in short: as §1
MDA-MB-231 [31] = test: Effect on ICAM expression in human MDA-MB-231 cells co-cultured with neonatal Swiss mouse calvariae bone measured on day 7 post treatment by SYBR green-dye based RT-qPCR analysis; format: functional, cell-based; in short: as §1
Bone [32] = test: Effect on osteocalcin expression in neonatal Swiss mouse calvariae bone co-cultured with human MDA-MB-231 cells measured on day 7 post treatment by SYBR green-dye based RT-qPCR analysis; format: functional, tissue-based; settings: Bone element; in short: as §1
MDA-MB-231 [33] = test: Down regulation of IL11 expression in human MDA-MB-231 cells co-cultured with neonatal Swiss mouse calvariae bone measured on day 7 post treatment by SYBR green-dye based RT-qPCR analysis relative to control; format: functional; in short: as §1

Compound	Activity (MDA-MB-231 [1])	Activity (Bone [2])	TGI (MDA-MB-231 [3]) [%]	Activity (NCI-H460 [4])	Activity (U-87 MG [6])	TGI (MDA-MB-231 [7]) [%]	Activity (Bone [8])	Activity (MDA-MB-231 [9])	Activity (U-87 MG [10])	Activity (MIA PaCa-2 [11])	Activity (MDA-MB-231 [12])	IC50 (MDA-MB-231 [12]) [nM]	Activity (MDA-MB-231 [14])	inhibition at 5 µM (MDA-MB-231 [16]) [%]	Activity (MIA PaCa-2 [17])	TGI (MDA-MB-231 [18]) [%]	Activity (MDA-MB-231 [19])	Activity (MDA-MB-231 [20])	Activity (NCI-H460 [21])	Activity (MDA-MB-231 [22]) [%]	other results
O=C1C2NN=C(c3ccc(Cl)cc3)C2C(c2cccc(F)c2)N1CCc1c[nH]c2ccccc12 (stereo not drawn)	Active	Active	60	Non-Toxic	Non-Toxic	70	Active	inactive	inactive	Active	Dose-dependent effect	2600	Active	> 70	Non-Toxic	53	Non-Toxic	inactive	inactive	90	Activity (MDA-MB-231 [5]): 90%; Activity (MDA-MB-231 [13]): Active; Activity (Bone [15]): inactive; Activity (MDA-MB-231 [23]): inactive; Activity (MDA-MB-231 [24]): Non-Toxic; Activity (Bone [25]): inactive; TGI (MDA-MB-231 [26]): 36%; Activity (Bone [27]): Active; Activity (MDA-MB-231 [28]): inactive; Activity [29]: Not Active; Activity (MDA-MB-231 [30]): Active; Activity (MDA-MB-231 [31]): inactive; Activity (Bone [32]): inactive
Cc1ccc(N2C(=O)C3NN=C(c4ccc(Cl)cc4)C3C2c2cccc(F)c2)cc1Br (stereo not drawn)	Active	Active	60	Non-Toxic	Non-Toxic	70	Active	inactive	inactive	Active	Dose-dependent effect	2900	Active	> 70	Non-Toxic	66	Non-Toxic	inactive	inactive	60	Activity (MDA-MB-231 [33]): >80%; Activity (MDA-MB-231 [23]): inactive; Activity (MDA-MB-231 [24]): Non-Toxic; Activity (Bone [25]): inactive; TGI (MDA-MB-231 [26]): 47%; Activity (MDA-MB-231 [28]): inactive; Activity [29]: Not Active; Activity (MDA-MB-231 [30]): Active; Activity (MDA-MB-231 [31]): inactive; Activity (Bone [32]): inactive
